Only some compounds are listed: those with a hit (about 2.1% of all), similar ones and a draw of the others.
APJ agonist: APJ receptor agonism; CHO-K1 APJ PathHunter beta-arrestin, luminescence; 0% DMSO wells, 100% apelin; activation, % at 20 µM; 330,000 tested, 0.11% active; AID 2520;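 active means activation more than six SD over the plate average, tested at 20 µM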;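 further: 0% = DMSO alone and 100% = apelin-13 at 10 nM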
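Test system: CHO-K1 APJ beta-arrestin complementation cell line | Compound: Single test compound dose, 20 µM final, 1% DMSO | Incubation: Compound 90 min 25 °C, reagent 1 h | Measured by: beta-gal luminescence | Read-out basis: APJ–arrestin association signal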
CXCR6 block: CXCR6 (human) receptor inhibition; O00574; CHO-K1 PathHunter CXCR6 beta-arrestin, luminescence; inhibition, % at 20 µM; 360,000 tested, 0.36% active; in the data active means inhibition above about 34%, passing the limit was not always enough;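 further: antagonist mode with CXCL16 agonist at 10 nM final; 0% = 10 nM CXCL16 with DMSO and 100% = unstimulated wells without agonist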
EBI2 block: EBI2 (human) antagonism. P32249. EBI2 beta-arrestin recruitment, luminescence, 7a,25-OHC stimulated. inhibition, % at 5 µM. 360,000 tested, 0.81% active. AID 651636; in the data active means inhibition above about 38%;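 further: enzyme fragment complementation signal reports receptor beta-arrestin coupling in cells; 0% = agonist plus DMSO wells and 100% = wells without agonist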
Target sequence (P32249 whole entry, looked up, the tested form may be a part): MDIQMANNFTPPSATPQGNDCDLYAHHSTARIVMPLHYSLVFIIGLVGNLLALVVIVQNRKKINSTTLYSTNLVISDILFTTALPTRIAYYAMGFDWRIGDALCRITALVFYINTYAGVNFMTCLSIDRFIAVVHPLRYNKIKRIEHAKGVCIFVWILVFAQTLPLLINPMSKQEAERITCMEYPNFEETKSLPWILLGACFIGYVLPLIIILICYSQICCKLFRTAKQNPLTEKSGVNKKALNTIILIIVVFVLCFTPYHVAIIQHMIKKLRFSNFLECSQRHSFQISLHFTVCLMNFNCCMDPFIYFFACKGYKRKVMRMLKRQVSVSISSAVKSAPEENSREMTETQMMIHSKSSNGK
APJ antag: blocks the human apelin receptor APJ; P35414; CHO-K1 APJ beta-arrestin complementation, luminescence; inhibition, % at 20 µM; 330,000 tested, 0.32% active;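 active means inhibition above about 40% at 20 µM, limit read from the data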;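 further: cells challenged with 10 nM apelin-13 agonist together with compound; plate controls were apelin-13 plus DMSO wells for no effect and DMSO wells lacking apelin-13 for full effect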
CCR6 antag: CCR6 (human) receptor antagonism; P51684; 340,000 tested, 0.49% active; CHO-K1 CCR6 PathHunter beta-arrestin, luminescence, CCL20-stimulated; inhibition, % at 20 µM;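 active means compounds whose inhibition of the agonist-driven luminescence signal at 20 µM reaches about 50%, limit read from the data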;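 further: cells stimulated with CCL20 at 14 nM final; plate controls were DMSO with CCL20 for no effect and DMSO without agonist for full effect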
m5-HT2A agonist: activates the mouse 5-HT2A serotonin receptor. P35363. activation, % at 7.6 µM. 360,000 tested, 0.66% active. AID 624169. CHO-K1 mHTR2A beta-arrestin complementation, luminescence; percent of 30 µM serotonin response;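 active means activation above a run cutoff, the mean activation of all tested compounds plus 3 SD, cut at about 14% in these data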;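 further: 0% = plate median of compound wells and 100% = 30 µM serotonin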
Starred values were filed as active, the others as inactive; . = no result shown.

SMILES | APJ agonist | CXCR6 block | EBI2 block | APJ antag | CCR6 antag | m5-HT2A agonist
CN(Cc1c(F)cccc1Cl)C(=O)c1cc2ccccc2o1 | -3 | -2 | 13 | 6 | 6 | 1
Cc1ccc(C2=NOC(=O)/C2=C\C=C\c2ccccc2)cc1 | . | 48* | 36 | . | 25 | -2
Cc1cccc(N/C(N)=N/c2nc(C(F)(F)F)cc(C(F)(F)F)n2)c1 | -5 | 6 | 5 | -6 | 9 | 6
COC(=O)C1=C(C(=O)OC)SC(=C2C(=S)C(C)(C)N(C(=O)C3CC3)c3ccccc32)S1 | -12 | 34 | 28 | 38 | 52* | 3
COc1ccc(-c2nc(-c3ccc4c(c3)OCO4)[nH]c2-c2ccc(OC)cc2)cc1 | 2 | 4 | 48* | 17 | 17 | -3
COc1nc(C)nc2c1sc1nc3c(cc12)COC(C)(C)C3 | -2 | -7 | 9 | 11 | -2 | -5
COc1ccc(CC(=O)N2CCN(c3cccc(C)c3C)CC2)cc1 | -3 | -9 | 17 | 10 | 7 | -1
Cc1cccc(/C(N)=N/OC(=O)Cc2cccc3ccccc23)c1 | 0 | -14 | 3 | -14 | -10 | 0
N=C1/C(=C/c2cccn2CCOc2ccccc2)C(=O)N=C2SC=C(c3ccccc3)N12 | -2 | 20 | 41* | 9 | 42 | -5
CN[C@@H]1[C@H](O)[C@H](NC)[C@H]2O[C@@]3(O)C(=O)C[C@@H](C)O[C@H]3O[C@@H]2[C@H]1O | -4 | 5 | -4 | -5 | 3 | 16*
CC(=O)Oc1ccc(N2C(=O)c3cccc4c([N+](=O)[O-])ccc(c34)C2=O)cc1 | -1 | 16 | 38 | 34 | 65* | -2
COc1cc(CCC(=O)OCC(=O)NCC2CCCCC2)cc(OC)c1OC | -2 | 3 | -1 | 0 | 4 | 4
COC(=O)c1cc2c(C)c(C)c3ccccn3c-2c1C(=O)OC | -3 | 10 | 0 | 13 | -1 | 11
C#CCOCCOCCOCCNc1nc(N2CCN(C(=O)CCCCCCCCCCNC(=O)[C@H]([C@@H](C)CC)n3cc(CCCCCN)nn3)CC2)nc(N2CCN(C(=O)CCCCCCCCCCNC(=O)[C@@H]([C@H](C)CC)n3cc(CCCCCN)nn3)CC2)n1 | 55* | . | . | 22 | . | .
O=c1[nH]c(Cc2ccc(F)cc2)nc2scc(-c3ccc(F)cc3)c12 | 6 | -6 | 9 | -15 | -2 | -4
Cc1cc(C)c(NC(=O)CCCOC(=O)C2=COCCO2)c(C)c1 | -3 | 14 | 7 | 8 | 10 | -2
COc1ccccc1CNc1ncnc2cc(OC)c(OC)cc12 | -1 | 2 | 11 | 5 | 7 | -3
Cc1ccc(S(=O)(=O)NC(CC(=O)NC2CCCC2)c2ccco2)cc1 (stereo not given) | -2 | 16 | -2 | 12 | -17 | -4
Cc1c(N=NC2=C(O)CC(C)(C)CC2=O)c(=O)n(-c2ccccc2)n1C | -4 | 61* | -3 | 16 | . | 2
O=C(NCCc1ccccc1Cl)c1cc(COc2ccc(F)cc2F)on1 | 5 | -12 | 57* | -7 | -3 | -3
COc1ccc(C(=O)/C=C2/C(=O)Nc3ccccc32)c(OC)c1 | 2 | 16 | 80* | 25 | 25 | 3
COc1ccccc1C(=O)Nc1cccc(N(C)S(C)(=O)=O)c1 | -6 | -3 | 9 | 3 | -9 | 5
Cc1ccc(NC(=O)C2CCCN(S(=O)(=O)c3cnc[nH]3)C2)c(Br)c1 (stereo not given) | -1 | -6 | 2 | -2 | -5 | 8
CCCOc1ccc(C(=O)NNC(=S)NC(=O)c2ccco2)cc1 | -3 | 37 | -5 | 9 | 70* | -4
CN1CCN(C(=O)CCS(=O)(=O)c2cc3c(cc2Cl)NC(=O)CO3)CC1 | -4 | 8 | -8 | -28 | 2 | 0
SMILES | APJ agonist | CXCR6 block | EBI2 block | APJ antag | CCR6 antag | m5-HT2A agonist
N#C/C(N=Nc1ccccc1O)=N\Nc1ccccc1O | -1 | 13 | -21 | 3 | 71* | -1
FC(F)(F)c1cccc(-c2cc3nc(NCCOc4ccccc4)ccn3n2)c1 | . | -5 | 11 | . | . | -3
CN(C)c1ccc(C=c2c3ccccc3n3c2cc(-c2ccccc2)[n+]3C)cc1 | . | 52* | 12 | . | 62* | -10
O=C(/C(=C(\O)c1ccccc1)c1nc2ccccc2[nH]1)c1ccccc1 | -3 | 3 | 3 | 7 | 12 | 4
CCOC(=O)N1CCN(C(=O)C2CCN(C(=O)c3ccccc3C)CC2)CC1 | . | 109* | 3 | . | . | -2
CS(=O)(=O)c1ccc(S(=O)CC(=O)Oc2ccc(Cl)cc2)c([N+](=O)[O-])c1 (stereo not given) | -4 | . | . | -9 | 61* | .

Bioassay records deposited in PubChem by several laboratories.
